In ChEMBL document CHEMBL1157863, “Synthesis and antiviral activity of new acrylamide derivatives containing 1,2,3-thiadiazole as inhibitors of hepatitis B virus replication” (Eur J Med Chem, 2010):
≈ marks a conversion by molar mass, not a printed value.

Columns and labels:
[1] = test system: Hepatitis B virus; assay: Antiviral activity against HBV infected in HepG2(2.2.15) cells assessed as inhibition of viral surface antigen secretion after 8 days by radio immunoassay; type: functional, organism-based
In short: (§1)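 Confluent 2.2.15 cultures were dosed at several concentrations in RPMI 1640 with 2% FBS, with fresh medium and compound each day for 8 days and untreated cell controls. HBsAg and HBeAg secreted into the supernatant were quantified by radioimmunoassay kits.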

[2] = Cytotoxicity against human HepG2(2.2.15) cells after 9 days by neutral red dye uptake assay; details: read-out: TC50
[3] = test system: Hepatitis B virus; assay: Antiviral activity against HBV infected in HepG2(2.2.15) cells assessed as inhibition of viral DNA replication after 8 days by dot blot hybridization
[4] = Selectivity index, ratio of TC50 for human HepG2(2.2.15) cells to IC50 for Hepatitis B virus DNA replication; type: toxicity
[5] = Selectivity index, ratio of TC50 for human HepG2(2.2.15) cells to IC50 for Hepatitis B virus early antigen secretion; type: toxicity
[6] = test system: Hepatitis B virus; assay: Antiviral activity against HBV infected in HepG2(2.2.15) cells assessed as inhibition of viral early antigen secretion after 8 days by radio immunoassay; type: functional, organism-based; details: HepG2 2.2.15, 192 h; in short: as §1
[7] = Hepatitis B virus, HepG2 2.2.15, 192 h, read-out: IC50

With `CCN(CC)C(=O)/C(NC(=O)c1ccccc1)=C(/Br)c1snnc1C` the IC50 [1] was “Not Active”, the CC50 at 216 h [2] was 86.2 µg/mL (≈ 204 µM) and the IC50 ([3]; hepg2 2.2.15) was “Not Active”.

In the case of `Cc1nnsc1C(=O)N/C(C(=O)N1CCCCC1)=C(\Br)c1ccccc1Cl`, the selectivity ratio [4] is reported as 8.29, the IC50 [1] is reported as “Not Active” and the CC50 at 216 h [2] is reported as 86.2 µg/mL (≈ 184 µM). For the same molecule, the IC50 [3, 7] was 10.4 µg/mL (≈ 22.1 µM).

For `Cc1nnsc1C(=O)N/C(C(=O)N1CCCCC1)=C(\Cl)c1ccccc1`, the IC50 [1] was “Not Active”, the CC50 at 216 h [2] was 64.2 µg/mL (≈ 164 µM) and the selectivity ratio [5] was 5.23. The IC50 ([3]; hepg2 2.2.15) was “Not Active” and the IC50 [6] was 12.3 µg/mL (≈ 31.4 µM).

For `Nc1ccn([C@@H]2CS[C@H](CO)O2)c(=O)n1` [LAMIVUDINE], the selectivity ratio [4] was 65, the IC50 [1] was “Not Active” and the CC50 at 216 h [2] was 962 µg/mL (≈ 4190 µM). For the same molecule, the IC50 [3, 7] was 14.8 µg/mL (≈ 64.6 µM).

In the case of `Cc1nnsc1C(=O)N/C(C(=O)N1CCOCC1)=C(\Br)c1snnc1C`, the IC50 [1] is reported as “Not Active”, the CC50 at 216 h [2] is reported as 47.7 µg/mL (≈ 104 µM) and the IC50 ([3]; hepg2 2.2.15) is reported as “Not Active”.

In the case of `Cc1nnsc1C(=O)N/C(C(=O)N1CCCCC1)=C(\Br)c1ccc(Cl)cc1`, the selectivity ratio [4] is reported as 4.96, the IC50 [1] is reported as “Not Active” and the CC50 at 216 h [2] is reported as 17.8 µg/mL (≈ 37.9 µM). For the same molecule, the IC50 [3, 7] was 3.59 µg/mL (≈ 7.64 µM).

For `Cc1nnsc1/C(Br)=C(/NC(=O)c1ccccc1)C(=O)N1CCCCC1`, the selectivity ratio [4] was 21.4, the IC50 [1] was “Not Active” and the CC50 at 216 h [2] was 192 µg/mL (≈ 442 µM). For the same molecule, the IC50 [3, 7] was 9 µg/mL (≈ 20.7 µM).

With `Cc1nnsc1/C=C(/NC(=O)c1ccccc1)C(=O)N1CCCCC1` the IC50 [1] was “Not Active”, the CC50 at 216 h [2] was 231 µg/mL (≈ 648 µM) and the IC50 ([3]; hepg2 2.2.15) was “Not Active”.

With `Cc1nnsc1/C(Br)=C(/NC(=O)c1ccccc1)C(=O)N1CCOCC1` the selectivity ratio [4] was 10.9, the IC50 [1] was “Not Active” and the CC50 at 216 h [2] was 333 µg/mL (≈ 762 µM). It also gave an IC50 [3, 7] of 30.5 µg/mL (≈ 69.8 µM).

In the case of `Cc1nnsc1C(=O)N/C(C(=O)N1CCCCC1)=C(\Br)c1ccccc1`, the IC50 [1] is reported as “Not Active”, the CC50 at 216 h [2] is reported as 111 µg/mL (≈ 255 µM) and the IC50 ([3]; hepg2 2.2.15) is reported as “Not Active”.

For `Cc1nnsc1/C(Cl)=C(/NC(=O)c1ccccc1)C(=O)N1CCOCC1`, the IC50 [1] was “Not Active”, the CC50 at 216 h [2] was 577 µg/mL (≈ 1470 µM) and the IC50 ([3]; hepg2 2.2.15) was “Not Active”.
